From ChEMBL document CHEMBL1124254, “Pumiliotoxin alkaloids: relationship of cardiotonic activity to sodium channel activity and phosphatidylinositol turnover” (1988)

Assays:
Type in all cases: functional
Cavia porcellus [1] = organism: Cavia porcellus; assay: Phosphoinositide breakdown in guinea pig brain synaptoneurosomes.; set-up: concentration or dose not given beside the values
Procedure, shortened: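 Guinea pig cerebral cortex synaptoneurosomes (~1 mg protein per tube) were labelled 60 min at 37 °C with 1 μM [3H]inositol in Krebs-Henseleit buffer (pH 7.4). LiCl was added, and agents were added 10 min later for 90 min at 37 °C under O2-CO2. [3H]inositol 1-phosphate was isolated by anion exchange and counted. Results are percent of control, means ± SEM (n = 3) or single values at 10 μM.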

Cavia porcellus [2] = organism: Cavia porcellus; assay: Cardiotonic activity was measured in guinea pig atria at 54 uM concentration; Ranking -
Procedure, shortened: (§1)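 Isolated atria suspended at 37 °C in Tyrode's solution aerated with O2-CO2 (95:5). After at least 1 h equilibration, cumulative dose-response curves for rate and force of spontaneous contractions were built by serial additions of alkaloid in methanol, at least 10 min apart. Effects given at 54 μM; values are averages of two to six experiments.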

Cavia porcellus [3] = organism: Cavia porcellus; assay: Cardiotonic activity was measured in guinea pig atria at 54 uM concentration; Ranking; procedure, shortened: as §1
Cavia porcellus [4] = organism: Cavia porcellus; assay: Cardiotonic activity was measured in guinea pig atria at 18 uM concentration; Ranking
Procedure, shortened: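 Isolated spontaneously beating atria held at 37 °C in Tyrode's solution gassed with 95:5 O2-CO2, equilibrated at least 1 h. Alkaloid was added serially in methanol, at least 10 min apart, to build cumulative dose-response curves. Rate and force of spontaneous contractions were recorded. Values are averages of two to six experiments.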

Mus musculus = organism: Mus musculus; assay: Phosphoinositide (PI) breakdown was measured in mouse atria at 10 uM
Procedure, shortened: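 Male mouse (20-25 g) right and left atria were prelabelled for 60 min at 37 °C in Krebs-Henseleit buffer (pH 7.4) with 1 μM [3H]inositol. LiCl (10 mM final) was added, and agents were added 15 min later at 10 μM for 30 min at 37 °C. [3H]inositol phosphates in the TCA extract were separated by anion exchange. Results are percent of control, two to four determinations ± SEM.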

Cavia porcellus [5] = organism: Cavia porcellus; assay: Specific sodium influx was measured in guinea pig brain synaptoneurosomes at 100 uM concentration (10s of incubation)

| Structure (SMILES) | Activity (Cavia porcellus [1]) | Activity (Cavia porcellus [2]) | Activity (Cavia porcellus [3]) | Activity (Cavia porcellus [4]) | Activity (Mus musculus) | Activity (Cavia porcellus [5]) |
| --- | --- | --- | --- | --- | --- | --- |
| C[C@]1(O)C/C(=C/CCCCCCO)CN2CCC[C@H]21 | 122% | Ranking - | – | – | – | – |
| C[C@@H](/C=C1\CN2CCC[C@H]2[C@@](C)(O)C1)CCO | 110% | Ranking - | – | – | – | – |
| C/C(=C\C[C@@H](C)/C=C1\CN2CCC[C@H]2[C@@](C)(O)C1)[C@H](O)[C@H](C)O | 129% | – | Ranking | – | – | – |
| CC[C@H](O)/C(C)=C/C[C@@H](C)/C=C1\CN2CCC[C@H]2[C@@](C)(O)C1 | – | – | Ranking | – | – | – |
| CC[C@@H](O)/C(C)=C/C[C@@H](C)/C=C1\CN2CCC[C@H]2[C@@](C)(O)[C@@H]1O | 137% | – | Ranking | – | – | – |
| C/C(=C\C[C@@H](C)/C=C1\CN2CCC[C@H]2[C@@](C)(O)[C@@H]1O)[C@@H](O)[C@@H](C)O | 304% | – | – | Ranking | – | – |
| CC(O)CC[C@@H](C)/C=C1\CN2CCC[C@H]2[C@@](C)(O)C1 (stereo not given in full) | 129% | – | Ranking | – | – | – |
| CC[C@H](O)/C(C)=C/C[C@@H](C)/C=C1\CN2CCC[C@H]2[C@@](C)(O)[C@@H]1O | 275% | – | – | Ranking | – | – |
| C/C(=C\C[C@@H](C)/C=C1\CN2CCC[C@H]2[C@@](C)(O)C1)[C@@H](O)[C@@H](C)O | 280% | – | – | – | 150% | 3.05 nM (mg of protein)-1 |
| C[C@H](/C=C1\CN2CCC[C@H]2[C@@](C)(O)C1)CCO | 115% | Ranking - | – | – | – | – |
| CCC[C@@H](C)/C=C1\CN2CCC[C@H]2[C@@](C)(O)[C@@H]1O | 138% | – | Ranking | – | – | – |
| CCC[C@H](C)/C=C1\CN2CCC[C@H]2[C@@](C)(O)[C@H]1O | 116% | Ranking - | – | – | – | – |
| C/C(=C\C[C@H](C)/C=C1\CN2CCC[C@H]2[C@@](C)(O)C1)[C@@H](O)[C@@H](C)O | 110% | – | Ranking | – | – | – |
| CCC(OC)/C(C)=C/C[C@@H](C)/C=C1\CN2CCC[C@H]2[C@@](C)(O)C1 (stereo not given in full) | 118% | Ranking - | – | – | 92% | 0.29 nM (mg of protein)-1 |
| CCC(O)/C(C)=C/C[C@@H](C)/C=C1\CN2CCC[C@H]2[C@@](C)(O)C1 (stereo not given in full) | 172% | – | Ranking | – | 114% | 0.72 nM (mg of protein)-1 |
| C=CCCCC/C=C1\CN2CCC[C@H]2[C@@](C)(O)C1 | 112% | Ranking - | – | – | – | – |
| CCC(=O)/C(C)=C/C[C@@H](C)/C=C1\CN2CCC[C@H]2[C@@](C)(O)C1 | 109% | Ranking - | – | – | – | – |
| C/C(=C\C[C@@H](C)/C=C1\CN2CCC[C@H]2[C@@](C)(O)C1)[C@@H](O)[C@H](C)O | – | – | Ranking | – | – | – |
| CCCC[C@@H](C)/C=C1\CN2CCC[C@H]2[C@@](C)(O)C1 | 132% | Ranking - | – | – | – | – |
| C/C(=C\C[C@@H](C)/C=C1\CN2CCC[C@H]2[C@@](C)(O)[C@H]1O)[C@@H](O)[C@@H](C)O | 176% | – | Ranking | – | – | – |
| C[C@@H](/C=C1\CN2CCC[C@H]2[C@@](C)(O)C1)CCOCc1ccccc1 | 102% | Ranking - | – | – | – | – |
